Assay results published in ChEMBL document CHEMBL1821590, “Novel dihydropyrimidines and its pyrazole derivatives: synthesis and pharmacological screening” (Eur J Med Chem, 2011).
In brackets after ≈: the same amount, converted by molar mass.

What was measured:
Type in all cases: functional
Metaphire posthuma [1] = experiment: Anthelmintic activity against Pheretima posthuma assessed as time taken for parasite death at 0.1% w/v
In short: (§1)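 Earthworms (Pheretima posthuma, spelled Perituma posthuma in text) exposed to test compounds at 0.1, 0.2 and 0.5% w/v. Albendazole served as standard, with an untreated control. Paralysis was recorded as the time until worms became motionless, then time to death was recorded, in minutes. Each value is the mean of three determinations with S.D.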

Staphylococcus aureus [2] = experiment: Antimicrobial activity against Staphylococcus aureus at 50 ug/ml by agar plate diffusion technique; details: read-out: IZ
In short: (§2)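 Agar plate diffusion against E. coli, P. aeruginosa, S. aureus and B. subtilis, with compounds at 25, 50 and 100 µg/mL. Streptomycin as standard.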

Staphylococcus aureus [3] = experiment: Antimicrobial activity against Staphylococcus aureus at 25 ug/ml by agar plate diffusion technique; details: read-out: IZ; in short: as §2
Metaphire posthuma [4] = experiment: Anthelmintic activity against Pheretima posthuma assessed as time taken for parasite death at 0.2% w/v; in short: as §1
Candida albicans [5] = experiment: Antimicrobial activity against Candida albicans at 25 ug/ml by paper disc method; details: read-out: IZ
In short: (§3)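 Paper disc method against A. niger and C. albicans, with compounds at 25, 50 and 100 µg/mL. Amphotericin-B as standard.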

[6] = Antioxidant activity assessed as potassium ferricyanide ion reducing power after 20 mins
In short: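 Oyaizu method. Samples or ascorbic acid in DMF (12.5–100 µg/mL) mixed with 0.2 M phosphate buffer pH 6.6 and 1% potassium ferricyanide, 20 min at 50 °C. 10% TCA added, centrifuged. Supernatant mixed with water and 0.1% FeCl3, read at 700 nm. % = [(Vt/Vc) − 1] × 100. IC50 derived.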

Escherichia coli [7] = experiment: Antimicrobial activity against Escherichia coli at 100 ug/ml by agar plate diffusion technique; details: read-out: IZ; in short: as §2
Metaphire posthuma [8] = experiment: Anthelmintic activity against Pheretima posthuma assessed as time taken for complete parasite paralysis at 0.2% w/v
In short: (§4)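 Earthworms (Pheretima posthuma) exposed to test solutions at 0.1, 0.2 and 0.5% w/v; time in minutes to complete paralysis (worms motionless) recorded. Albendazole as standard. Mean of three determinations ± S.D.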

Aspergillus niger [9] = experiment: Antimicrobial activity against Aspergillus niger at 100 ug/ml by paper disc method; details: read-out: IZ; in short: as §3
Bacillus subtilis [10] = experiment: Antimicrobial activity against Bacillus subtilis at 25 ug/ml by agar plate diffusion technique; details: read-out: IZ; in short: as §2
[11] = Antioxidant activity assessed as hydrogen peroxide scavenging activity after 10 mins
In short: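 H2O2 (20 mM) in PBS pH 7.4. 1 mL of sample or ascorbic acid in methanol (12.5–100 µg/mL) added to 2 mL H2O2 solution. A230 read after 10 min. % inhibition = [1 − (Vt/Vc)] × 100. Triplicate, averaged. IC50 derived from % inhibition across concentrations.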

Metaphire posthuma [12] = experiment: Anthelmintic activity against Pheretima posthuma assessed as time taken for complete parasite paralysis at 0.5% w/v; in short: as §4
Bacillus subtilis [13] = experiment: Antimicrobial activity against Bacillus subtilis at 100 ug/ml by agar plate diffusion technique; details: read-out: IZ; in short: as §2
Aspergillus niger [14] = experiment: Antimicrobial activity against Aspergillus niger at 50 ug/ml by paper disc method; details: read-out: IZ; in short: as §3
Pseudomonas aeruginosa [15] = experiment: Antimicrobial activity against Pseudomonas aeruginosa at 50 ug/ml by agar plate diffusion technique; details: read-out: IZ; in short: as §2
Staphylococcus aureus [16] = experiment: Antimicrobial activity against Staphylococcus aureus at 100 ug/ml by agar plate diffusion technique; details: read-out: IZ; in short: as §2
Escherichia coli [17] = experiment: Antimicrobial activity against Escherichia coli at 50 ug/ml by agar plate diffusion technique; details: read-out: IZ; in short: as §2
Aspergillus niger [18] = experiment: Antimicrobial activity against Aspergillus niger at 25 ug/ml by paper disc method; details: read-out: IZ; in short: as §3
Bacillus subtilis [19] = experiment: Antimicrobial activity against Bacillus subtilis at 50 ug/ml by agar plate diffusion technique; details: read-out: IZ; in short: as §2
Metaphire posthuma [20] = experiment: Anthelmintic activity against Pheretima posthuma assessed as time taken for complete parasite paralysis at 0.1% w/v; in short: as §4
Candida albicans [21] = experiment: Antimicrobial activity against Candida albicans at 50 ug/ml by paper disc method; details: read-out: IZ; in short: as §3
Candida albicans [22] = experiment: Antimicrobial activity against Candida albicans at 100 ug/ml by paper disc method; details: read-out: IZ; in short: as §3
[23] = Antioxidant activity assessed as nitric oxide radical scavenging activity after 150 mins
In short: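 10 mM sodium nitroprusside (4 mL), PBS pH 7.4 (1 mL) and sample or ascorbic acid in DMSO (1 mL, 12.5–100 µg/mL), incubated 150 min at 25 °C. Nitrite detected with sulphanilic acid (5 min) then naphthylethylenediamine (30 min, diffused light). Read at […]. Triplicate. % inhibition = [1 − (Vt/Vc)] × 100. IC50 derived from it.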

Escherichia coli [24] = experiment: Antimicrobial activity against Escherichia coli at 25 ug/ml by agar plate diffusion technique; details: read-out: IZ; in short: as §2
[25] = Antiinflammatory activity assessed as inhibition of albumin denaturation at 100 ug/ml by UV-visible spectrophotometry
In short: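 Compounds dissolved in minimal DMF, diluted in PBS pH 7.4 (final DMF <2.5%). 1 mL test solution (100 µg/mL) plus 1 mL 1% albumin in PBS, 15 min at 27 ± 1 °C, then heated 10 min at 60 ± 1 °C. After cooling, turbidity read at 660 nm. % inhibition = [(Vt/Vc) − 1] × 100 against a no-drug control. Triplicate, averaged. Diclofenac standard.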

Metaphire posthuma [26] = experiment: Anthelmintic activity against Pheretima posthuma assessed as time taken for parasite death at 0.5% w/v; in short: as §1
Pseudomonas aeruginosa [27] = experiment: Antimicrobial activity against Pseudomonas aeruginosa at 25 ug/ml by agar plate diffusion technique; details: read-out: IZ; in short: as §2
[28] = Antioxidant activity assessed as inhibition of lipid peroxidation using egg lecithin liposomes incubated for 1 hr
In short: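 Egg lecithin (3 mg/mL, phosphate buffer pH 7.4) sonicated 10 min to form liposomes. Sample or ascorbic acid (12.5–100 µg/mL) added. Peroxidation induced with FeCl3 and L-ascorbic acid, 1 h at 37 °C. Stopped with HCl/TCA/TBA/BHA, boiled 15 min, centrifuged, supernatant read at 532 nm. Triplicate. % inhibition vs control. IC50 derived.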

Pseudomonas aeruginosa [29] = experiment: Antimicrobial activity against Pseudomonas aeruginosa at 100 ug/ml by agar plate diffusion technique; details: read-out: IZ; in short: as §2

With `CCOC(=O)c1cnn(-c2nc(-c3cccs3)c(C#N)c(=O)n2C)c1N` the Time (Metaphire posthuma [1]) was 47.38 min, the zone of inhibition at 50 µg/mL (Staphylococcus aureus [2]) was 12.2 mm and the zone of inhibition at 25 µg/mL (Staphylococcus aureus [3]) was 11.8 mm. The Time (Metaphire posthuma [4]) was 49.67 min, the zone of inhibition at 25 µg/mL (Candida albicans [5]) was 9.1 mm and the IC50 [6] was 79 µg/mL (≈ 213 µM). It also gave a zone of inhibition at 100 µg/mL (Escherichia coli [7]) of 16.1 mm, a Time (Metaphire posthuma [8]) of 40.12 min and a zone of inhibition at 100 µg/mL (Aspergillus niger [9]) of 22.1 mm. For the same molecule, the zone of inhibition at 25 µg/mL (Bacillus subtilis [10]) was 12.9 mm, the IC50 [11] was 109 µg/mL (≈ 294 µM) and the Time (Metaphire posthuma [12]) was 43.59 min. The zone of inhibition at 100 µg/mL (Bacillus subtilis [13]) was 18.7 mm, the zone of inhibition at 50 µg/mL (Aspergillus niger [14]) was 15.8 mm and the zone of inhibition at 50 µg/mL (Pseudomonas aeruginosa [15]) was 12.7 mm. The zone of inhibition at 100 µg/mL (Staphylococcus aureus [16]) was 16.5 mm, the zone of inhibition at 50 µg/mL (Escherichia coli [17]) was 13.1 mm and the zone of inhibition at 25 µg/mL (Aspergillus niger [18]) was 12.1 mm. It also gave a zone of inhibition at 50 µg/mL (Bacillus subtilis [19]) of 15.1 mm, a Time (Metaphire posthuma [20]) of 42.48 min and a zone of inhibition at 50 µg/mL (Candida albicans [21]) of 13.8 mm. It also gave a zone of inhibition at 100 µg/mL (Candida albicans [22]) of 21.5 mm, an IC50 [23] of 98 µg/mL (≈ 265 µM) and a zone of inhibition at 25 µg/mL (Escherichia coli [24]) of 12.5 mm. It also gave an inhibition [25] of 44.6%, a Time (Metaphire posthuma [26]) of 47.44 min and a zone of inhibition at 25 µg/mL (Pseudomonas aeruginosa [27]) of 9.67 mm. It also gave an IC50 [28] of 97 µg/mL (≈ 262 µM) and a zone of inhibition at 100 µg/mL (Pseudomonas aeruginosa [29]) of 18.8 mm.

In the case of `CCOC(=O)c1cnn(-c2nc(-c3cccc(OC)c3OC)c(C#N)c(=O)n2C)c1N`, the Time (Metaphire posthuma [1]) is reported as 87.55 min, the zone of inhibition at 50 µg/mL (Staphylococcus aureus [2]) is reported as 14.1 mm and the zone of inhibition at 25 µg/mL (Staphylococcus aureus [3]) is reported as 10.3 mm. The Time (Metaphire posthuma [4]) was 62.12 min, the zone of inhibition at 25 µg/mL (Candida albicans [5]) was 9.41 mm and the IC50 [6] was 54 µg/mL (≈ 127 µM). For the same molecule, the zone of inhibition at 100 µg/mL (Escherichia coli [7]) was 16.2 mm, the Time (Metaphire posthuma [8]) was 55.1 min and the zone of inhibition at 100 µg/mL (Aspergillus niger [9]) was 18.9 mm. The zone of inhibition at 25 µg/mL (Bacillus subtilis [10]) was 11.6 mm, the IC50 [11] was 67 µg/mL (≈ 158 µM) and the Time (Metaphire posthuma [12]) was 43.9 min. For the same molecule, the zone of inhibition at 100 µg/mL (Bacillus subtilis [13]) was 19.2 mm, the zone of inhibition at 50 µg/mL (Aspergillus niger [14]) was 12.1 mm and the zone of inhibition at 50 µg/mL (Pseudomonas aeruginosa [15]) was 12.3 mm. It also gave a zone of inhibition at 100 µg/mL (Staphylococcus aureus [16]) of 18.7 mm, a zone of inhibition at 50 µg/mL (Escherichia coli [17]) of 12.4 mm and a zone of inhibition at 25 µg/mL (Aspergillus niger [18]) of 10.8 mm. For the same molecule, the zone of inhibition at 50 µg/mL (Bacillus subtilis [19]) was 15.1 mm, the Time (Metaphire posthuma [20]) was 75.14 min and the zone of inhibition at 50 µg/mL (Candida albicans [21]) was 13.5 mm. For the same molecule, the zone of inhibition at 100 µg/mL (Candida albicans [22]) was 17 mm, the IC50 [23] was 69 µg/mL (≈ 163 µM) and the zone of inhibition at 25 µg/mL (Escherichia coli [24]) was 10.3 mm. For the same molecule, the inhibition [25] was 33.9%, the Time (Metaphire posthuma [26]) was 52.69 min and the zone of inhibition at 25 µg/mL (Pseudomonas aeruginosa [27]) was 9.9 mm. For the same molecule, the IC50 [28] was 57 µg/mL (≈ 134 µM) and the zone of inhibition at 100 µg/mL (Pseudomonas aeruginosa [29]) was 17.4 mm.
